Measurements taken from ChEMBL document CHEMBL5360562 (Eur J Med Chem, 2023).
≈ marks a conversion by molar mass, not a printed value.

Tests used:
Acinetobacter baumannii [1] = assay: Antibacterial activity against Acinetobacter baumannii AB5075 assessed as reduction in bacterial growth incubated for 16 hrs by broth microdilution method; assay type: functional
Acinetobacter baumannii [2] = assay: Potentiation of Clarithromycin antibacterial activity against Acinetobacter baumannii AB5075 assessed as clarithromycin MIC at 30 uM incubated for 16 hrs by broth microdilution method; assay type: functional
Acinetobacter baumannii [3] = assay: Potentiation of Clarithromycin antibacterial activity against Acinetobacter baumannii AB5075 assessed as clarithromycin MIC at 7.5 uM incubated for 16 hrs by broth microdilution method; assay type: functional
Acinetobacter baumannii [4] = assay: Potentiation of Clarithromycin antibacterial activity against Acinetobacter baumannii AB5075 assessed as clarithromycin MIC at 5 uM incubated for 16 hrs by broth microdilution method; assay type: functional
Acinetobacter baumannii [5] = assay: Potentiation of Clarithromycin antibacterial activity against Acinetobacter baumannii AB5075 assessed as fold reduction in clarithromycin MIC at 30 uM incubated for 16 hrs by broth microdilution method; assay type: functional
Method in brief: (§1)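 Checkerboard-style potentiation by broth microdilution. 6 h day cultures in CAMHB diluted to 5×10^5 CFU/mL. Adjuvant added from 10 mM DMSO stock at fixed concentration throughout. […] Controls: antibiotic alone, adjuvant alone, media only. Incubated stationary at 37 °C for 16 h. MIC is lowest concentration with no visible growth; fold reduction taken against the antibiotic-alone lane.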

Acinetobacter baumannii [6] = assay: Potentiation of Clarithromycin antibacterial activity against Acinetobacter baumannii AB5075 assessed as fold reduction in clarithromycin MIC at 7.5 uM incubated for 16 hrs by broth microdilution method; assay type: functional; method in brief: as §1
Acinetobacter baumannii [7] = assay: Potentiation of Clarithromycin antibacterial activity against Acinetobacter baumannii AB5075 assessed as fold reduction in clarithromycin MIC at 5 uM incubated for 16 hrs by broth microdilution method; assay type: functional; method in brief: as §1
[8] = Antiproliferative against human HepG2 cells assessed as reduction in cell viability incubated for 24 hrs by XTT assay; assay type: toxicity, cell-based
[9] = Therapeutic index, ratio of IC50 for antiproliferative against human HepG2 cells assessed as reduction in cell viability to MIC for potentiation of Clarithromycin antibacterial activity against Acinetobacter baumannii […] assessed as clarithromycin MIC; assay type: toxicity, cell-based; conditions: read-out: TI
[10] = Stability of compound in human plasma assessed as parent compound remaining measured at 4 hrs; assay type: ADME, cell-free
Method in brief: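 Compound at 20 μM final in human plasma (from 10 mM DMSO stock), 37 °C; aliquots at 0, 30, 60, 120, 240 min quenched in internal standard in 1:1 ACN/MeOH, centrifuged, supernatant analysed by UPLC-MRM. Peak-area ratio to internal standard expressed as % parent remaining relative to 0 min; half-life calculated.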

[11] = Metabolic stability in human liver microsomes assessed as parent compound remaining in presence of NADPH measured at 1 hr by UV-UPLC analysis; assay type: ADME, Microsome
Acinetobacter baumannii [12] = assay: Potentiation of Clarithromycin antibacterial activity against Acinetobacter baumannii AB5075 assessed as reduction in clarithromycin MIC at 20 uM incubated for 16 hrs by broth microdilution method; assay type: functional; conditions: for MIC: Acinetobacter baumannii, AB5075
Acinetobacter baumannii [13] = assay: Potentiation of Clarithromycin antibacterial activity against Acinetobacter baumannii AB5075 assessed as clarithromycin MIC at 2.5 uM incubated for 16 hrs by broth microdilution method; assay type: functional
Acinetobacter baumannii [14] = assay: Potentiation of Clarithromycin antibacterial activity against Acinetobacter baumannii AB5075 assessed as clarithromycin MIC at 10 uM incubated for 16 hrs by broth microdilution method; assay type: functional
Acinetobacter baumannii [15] = assay: Potentiation of Clarithromycin antibacterial activity against Acinetobacter baumannii AB5075 assessed as fold reduction in clarithromycin MIC at 10 uM incubated for 16 hrs by broth microdilution method; assay type: functional; method in brief: as §1
Acinetobacter baumannii [16] = assay: Potentiation of Azithromycin antibacterial activity against Acinetobacter baumannii AB5075 assessed as azithromycin MIC at 30 uM incubated for 16 hrs by broth microdilution method; assay type: functional
Acinetobacter baumannii [17] = assay: Potentiation of Azithromycin antibacterial activity against Acinetobacter baumannii AB5075 assessed as azithromycin MIC at 20 uM incubated for 16 hrs by broth microdilution method; assay type: functional
Acinetobacter baumannii [18] = assay: Potentiation of Azithromycin antibacterial activity against Acinetobacter baumannii AB5075 assessed as azithromycin MIC at 10 uM incubated for 16 hrs by broth microdilution method; assay type: functional
Acinetobacter baumannii [19] = assay: Potentiation of erythromycin antibacterial activity against Acinetobacter baumannii AB5075 assessed as erythromycin MIC at 30 uM incubated for 16 hrs by broth microdilution method; assay type: functional
Acinetobacter baumannii [20] = assay: Potentiation of erythromycin antibacterial activity against Acinetobacter baumannii AB5075 assessed as erythromycin MIC at 20 uM incubated for 16 hrs by broth microdilution method; assay type: functional
Acinetobacter baumannii [21] = assay: Potentiation of erythromycin antibacterial activity against Acinetobacter baumannii AB5075 assessed as erythromycin MIC at 10 uM incubated for 16 hrs by broth microdilution method; assay type: functional
Acinetobacter baumannii [22] = assay: Potentiation of rifampicin antibacterial activity against Acinetobacter baumannii AB5075 assessed as rifampicin MIC at 30 uM incubated for 16 hrs by broth microdilution method; assay type: functional
Acinetobacter baumannii [23] = assay: Potentiation of rifampicin antibacterial activity against Acinetobacter baumannii AB5075 assessed as rifampicin MIC at 20 uM incubated for 16 hrs by broth microdilution method; assay type: functional
Acinetobacter baumannii [24] = assay: Potentiation of rifampicin antibacterial activity against Acinetobacter baumannii AB5075 assessed as rifampicin MIC at 10 uM incubated for 16 hrs by broth microdilution method; assay type: functional
Acinetobacter baumannii [25] = assay: Potentiation of rifampicin antibacterial activity against Acinetobacter baumannii AB5075 assessed as rifampicin MIC at 7.5 uM incubated for 16 hrs by broth microdilution method; assay type: functional
Method in brief: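 A. baumannii AB5075 6 h day cultures in CAMHB subcultured to 5×10^5 CFU/mL; adjuvant added from 10 mM DMSO stock at fixed concentration, then rifampicin (DMSO) twofold serially diluted in adjuvant-containing broth. Antibiotic-alone and adjuvant-alone control lanes.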

Compound | MIC (Acinetobacter baumannii [1]) | MIC (Acinetobacter baumannii [2]) | MIC (Acinetobacter baumannii [3]) | MIC (Acinetobacter baumannii [4]) | fold change (FC) (Acinetobacter baumannii [5]) | fold change (FC) (Acinetobacter baumannii [6]) | fold change (FC) (Acinetobacter baumannii [7]) | fold change (FC) (Acinetobacter baumannii [12]) | MIC (Acinetobacter baumannii [12]) | MIC (Acinetobacter baumannii [14]) | fold change (FC) (Acinetobacter baumannii [15]) | other results
Nc1nc(-c2ccc(NC(=O)c3ccc(Cl)c(Cl)c3)cc2F)c[nH]1 | > 200 µM | 0.5 µg/mL | 1 µg/mL | 8 µg/mL | 64 | 32 | 4 | – | – | – | – | IC50 at 24 h [8]: 6.8 µg/mL (≈ 18.6 µM); selectivity ratio [9]: 2.3; Stability [10]: > 95%; Stability [11]: 57%
Cl.Cl.Nc1nc(-c2cc(F)cc(NC(=O)Nc3ccc(-c4c[nH]c(N)n4)c(F)c3)c2)c[nH]1 | > 200 µM | ≤ 0.062 µg/mL | 0.25 µg/mL | 1 µg/mL | >=512 | 128 | – | 256 | 0.125 µg/mL | – | – | MIC (Acinetobacter baumannii [13]): 32 µg/mL
Cl.Cl.Nc1nc(-c2ccc(F)c(NC(=O)Nc3cc(-c4c[nH]c(N)n4)ccc3F)c2)c[nH]1 | > 200 µM | 32 µg/mL | – | – | 1 | – | – | – | – | – | – | –
Cl.Cl.Nc1nc(-c2ccc(F)c(NC(=O)Nc3ccc(-c4c[nH]c(N)n4)c(F)c3)c2)c[nH]1 | > 200 µM | 8 µg/mL | – | – | 4 | – | – | – | – | – | – | –
Cl.Cl.Nc1nc(-c2cccc(NC(=O)Nc3cc(F)cc(-c4c[nH]c(N)n4)c3)c2)c[nH]1 | > 200 µM | ≤ 0.062 µg/mL | 1 µg/mL | 16 µg/mL | >=512 | 32 | 2 | >=512 | ≤ 0.062 µg/mL | 0.5 µg/mL | 64 | –
COc1cc(-c2c[nH]c(N)n2)ccc1NC(=O)Nc1ccc(-c2c[nH]c(N)n2)cc1OC.Cl.Cl | 200 µM | 8 µg/mL | – | – | 4 | – | – | – | – | – | – | –
Cl.Cl.Nc1nc(-c2ccc(NC(=O)Nc3ccc(-c4c[nH]c(N)n4)c(F)c3)cc2)c[nH]1 | > 200 µM | ≤ 0.062 µg/mL | 2 µg/mL | – | >=512 | 16 | – | 64 | 0.5 µg/mL | 1 µg/mL | 32 | –
Nc1nc(-c2cccc(NC(=O)Nc3cccc(-c4c[nH]c(N)n4)c3)c2)c[nH]1 | 200 µM (≈ 74.9 µg/mL) | ≤ 0.062 µg/mL | 1 µg/mL | 4 µg/mL | >=512 | 32 | 8 | – | – | 0.5 µg/mL | 64 | IC50 at 24 h [8]: 380 µg/mL (≈ 1010 µM); selectivity ratio [9]: 113; MIC (Acinetobacter baumannii [16]): 0.5 µg/mL; MIC (Acinetobacter baumannii [17]): 0.5 µg/mL; MIC (Acinetobacter baumannii [18]): 4 µg/mL; MIC (Acinetobacter baumannii [19]): 0.25 µg/mL; MIC (Acinetobacter baumannii [20]): 0.5 µg/mL; MIC (Acinetobacter baumannii [21]): 4 µg/mL; MIC (Acinetobacter baumannii [22]): 0.003 µg/mL; MIC (Acinetobacter baumannii [23]): 0.015 µg/mL; MIC (Acinetobacter baumannii [24]): 0.125 µg/mL; MIC (Acinetobacter baumannii [25]): 1 µg/mL; Stability [10]: 88%; Stability [11]: 93%
